According to ChEMBL document CHEMBL5724801, “EUbOPEN Chemogenomics Library - Multiplex” (2024):
“And” between values parts separate entries of the source, which are not always exact repeats. Equal values may be shown once.

Test system: HEK-293T
Assay: Multiplex assay against HEK293T
Format: toxicity, cell-based
Conditions: human
Procedure, shortened: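 On a CQ1 microscope at 37°C and 5% CO2, live cells were imaged after compound addition. They had been stained at seeding with Hoechst33342, BioTracker Green Microtubule Cytoskeleton Dye, MitoTracker Red and Annexin V Alexa Fluor 680. CellPathfinder machine-learning gating assigned cells to Hoechst high-intensity objects or normal cells, normal cells to healthy, pyknosed or fragmented nuclei, and pyknosed cells to mitotic or apoptotic. Tubulin, mitochondrial-mass and membrane-permeability phenotypes are per cents of healthy-nucleus cells.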

[1] = 12 h, 1 µM, compound concentration 1 uM
[2] = 12 h, 10 µM, compound concentration 10 uM
[3] = 24 h, 1 µM, compound concentration 1 uM
[4] = 24 h, 10 µM, compound concentration 10 uM
[5] = 48 h, 1 µM, compound concentration 1 uM
[6] = 48 h, 10 µM, compound concentration 10 uM

O=C1NC(NC23CC4CC(CC(C4)C2)C3)=N/C1=C\c1ccc2ncsc2c1
Population Apoptotic (%) [1]: 29.13% and 49.03%
Population Fragmented Nuclei (%) [1]: 8.91% and 6.01%
Population Hoechst High Intensity Objects (%) [1]: 6.05% and 0.54%
Population Membrane Permeable-Phenotype (%) [1]: 1.75% and 0%
Population Mitochondria Different-Phenotype (%) [1]: 15.79% and 5.88%
Population Mitotic Cells (%) [1]: 70.87% and 50.97%
Population Normal (%) [1]: 93.95% and 99.46%
Population Pyknosed Nuclei (%) [1]: 62.87% and 84.7%
Population Tubulin-Different-Phenotype (%) [1]: 17.54% and 23.53%
Total Cell Count [1]: 215 and 184
Population Apoptotic (%) [2]: 29.21% and 56.72%
Population Fragmented Nuclei (%) [2]: 84.08% and 93.38%
Population Healthy Nuclei (%) [2]: 3.91% and 2.86%
Population Hoechst High Intensity Objects (%) [2]: 21.42% and 7.86%
Population Membrane Permeable-Phenotype (%) [2]: 0%
Population Mitochondria Different-Phenotype (%) [2]: 0%
Population Mitotic Cells (%) [2]: 70.79% and 43.28%
Population Normal (%) [2]: 78.58% and 92.14%
Population Pyknosed Nuclei (%) [2]: 12.01% and 3.76%
Population Tubulin-Different-Phenotype (%) [2]: 0%
Total Cell Count [2]: 943 and 1934
Population Apoptotic (%) [3]: 59.35% and 52.46%
Population Fragmented Nuclei (%) [3]: 10.75% and 5.21%
Population Healthy Nuclei (%) [3]: 23.12% and 8.06%
Population Hoechst High Intensity Objects (%) [3]: 4.62% and 0%
Population Membrane Permeable-Phenotype (%) [3]: 6.98% and 5.88%
Population Mitochondria Different-Phenotype (%) [3]: 4.65% and 0%
Population Mitotic Cells (%) [3]: 40.65% and 47.54%
Population Normal (%) [3]: 95.38% and 100%
Population Pyknosed Nuclei (%) [3]: 66.13% and 86.73%
Population Tubulin-Different-Phenotype (%) [3]: 16.28% and 11.76%
Total Cell Count [3]: 195 and 211
Population Apoptotic (%) [4]: 30% and 40.21%
Population Fragmented Nuclei (%) [4]: 85.18% and 91.28%
Population Healthy Nuclei (%) [4]: 4.04% and 1.95%
Population Hoechst High Intensity Objects (%) [4]: 21.4% and 9.41%
Population Membrane Permeable-Phenotype (%) [4]: 3.33% and 0%
Population Mitochondria Different-Phenotype (%) [4]: 0%
Population Mitotic Cells (%) [4]: 70% and 59.79%
Population Normal (%) [4]: 78.6% and 90.59%
Population Pyknosed Nuclei (%) [4]: 10.78% and 6.76%
Population Tubulin-Different-Phenotype (%) [4]: 0% and 3.57%
Total Cell Count [4]: 944 and 1583
Population Apoptotic (%) [5]: 47.65% and 48.67%
Population Fragmented Nuclei (%) [5]: 14.23% and 10.83%
Population Healthy Nuclei (%) [5]: 14.64% and 17.2%
Population Hoechst High Intensity Objects (%) [5]: 2.85% and 0.63%
Population Membrane Permeable-Phenotype (%) [5]: 0% and 3.7%
Population Mitochondria Different-Phenotype (%) [5]: 40% and 33.33%
Population Mitotic Cells (%) [5]: 52.35% and 51.33%
Population Normal (%) [5]: 97.15% and 99.37%
Population Pyknosed Nuclei (%) [5]: 71.13% and 71.97%
Population Tubulin-Different-Phenotype (%) [5]: 25.71% and 48.15%
Total Cell Count [5]: 246 and 158
Population Apoptotic (%) [6]: 35.64% and 60.49%
Population Fragmented Nuclei (%) [6]: 84.47% and 93.33%
Population Healthy Nuclei (%) [6]: 3.18% and 1.42%
Population Hoechst High Intensity Objects (%) [6]: 23.26% and 9.23%
Population Membrane Permeable-Phenotype (%) [6]: 0%
Population Mitochondria Different-Phenotype (%) [6]: 0%
Population Mitotic Cells (%) [6]: 64.36% and 39.51%
Population Normal (%) [6]: 76.74% and 90.77%
Population Pyknosed Nuclei (%) [6]: 12.35% and 5.25%
Population Tubulin-Different-Phenotype (%) [6]: 0%
Total Cell Count [6]: 1066 and 1701

Cc1cc(C(C#N)c2ccc(Cl)cc2)c(Cl)cc1NC(=O)c1cc(I)cc(I)c1O (centres undefined) [CLOSANTEL]
Population Apoptotic (%) [1]: 6.57% and 5.41%
Population Fragmented Nuclei (%) [1]: 3.34% and 0.56%
Population Hoechst High Intensity Objects (%) [1]: 0%
Population Membrane Permeable-Phenotype (%) [1]: 1.66% and 0%
Population Mitotic Cells (%) [1]: 93.43% and 94.59%
Population Normal (%) [1]: 100%
Population Pyknosed Nuclei (%) [1]: 41.64% and 82.22%
Total Cell Count [1]: 329 and 180
Population Apoptotic (%) [2]: 9.49% and 11.94%
Population Fragmented Nuclei (%) [2]: 1.44% and 2.52%
Population Hoechst High Intensity Objects (%) [2]: 0.29% and 0%
Population Membrane Permeable-Phenotype (%) [2]: 0%
Population Mitotic Cells (%) [2]: 90.51% and 88.06%
Population Normal (%) [2]: 99.71% and 100%
Population Pyknosed Nuclei (%) [2]: 39.37% and 84.28%
Total Cell Count [2]: 349 and 159
Population Apoptotic (%) [3]: 9.09% and 12.78%
Population Fragmented Nuclei (%) [3]: 2.28% and 0.53%
Population Healthy Nuclei (%) [3]: 72.62% and 29.1%
Population Hoechst High Intensity Objects (%) [3]: 0.19% and 0%
Population Membrane Permeable-Phenotype (%) [3]: 1.05% and 0%
Population Mitochondria Different-Phenotype (%) [3]: 12.3% and 16.36%
Population Mitotic Cells (%) [3]: 90.91% and 87.22%
Population Normal (%) [3]: 99.81% and 100%
Population Pyknosed Nuclei (%) [3]: 25.1% and 70.37%
Population Tubulin-Different-Phenotype (%) [3]: 11.78% and 10.91%
Total Cell Count [3]: 527 and 189
Population Apoptotic (%) [4]: 21.1% and 18.35%
Population Fragmented Nuclei (%) [4]: 2.28% and 2.25%
Population Healthy Nuclei (%) [4]: 75.1% and 36.52%
Population Hoechst High Intensity Objects (%) [4]: 0.21% and 2.73%
Population Membrane Permeable-Phenotype (%) [4]: 0.83% and 1.54%
Population Mitochondria Different-Phenotype (%) [4]: 12.15% and 7.69%
Population Mitotic Cells (%) [4]: 78.9% and 81.65%
Population Normal (%) [4]: 99.79% and 97.27%
Population Pyknosed Nuclei (%) [4]: 22.61% and 61.24%
Population Tubulin-Different-Phenotype (%) [4]: 3.04% and 9.23%
Total Cell Count [4]: 483 and 183
Population Apoptotic (%) [5]: 9.63% and 18.42%
Population Fragmented Nuclei (%) [5]: 3.24% and 1.21%
Population Healthy Nuclei (%) [5]: 87.05% and 68.15%
Population Hoechst High Intensity Objects (%) [5]: 0% and 0.8%
Population Membrane Permeable-Phenotype (%) [5]: 4.96% and 1.78%
Population Mitochondria Different-Phenotype (%) [5]: 11.57% and 23.67%
Population Mitotic Cells (%) [5]: 90.37% and 81.58%
Population Normal (%) [5]: 100% and 99.2%
Population Fragmented Nuclei (%) [6]: 2.8% and 1.44%
Population Healthy Nuclei (%) [6]: 87.9% and 66.19%
Population Hoechst High Intensity Objects (%) [6]: 0.07% and 0%
Population Membrane Permeable-Phenotype (%) [6]: 1.34% and 0.54%
Population Mitochondria Different-Phenotype (%) [6]: 8.23% and 21.74%
Population Mitotic Cells (%) [6]: 96.03% and 80%
Population Normal (%) [6]: 99.93% and 100%

Cl.N=C(N)NC(=O)Cc1c(Cl)cccc1Cl [GUANFACINE HYDROCHLORIDE]
Population Apoptotic (%) [1]: 29% and 47%
Population Fragmented Nuclei (%) [1]: 3% and 5%
Population Healthy Nuclei (%) [1]: 84% and 76%
Population Hoechst High Intensity Objects (%) [1]: 7% and 12%
Population Membrane Permeable-Phenotype (%) [1]: 0%
Population Mitochondria Different-Phenotype (%) [1]: 46% and 67%
Population Mitotic Cells (%) [1]: 70% and 52%
Population Normal (%) [1]: 92% and 87%
Population Pyknosed Nuclei (%) [1]: 11% and 17%
Population Tubulin-Different-Phenotype (%) [1]: 31%
Total Cell Count [1]: 384 and 289
Population Apoptotic (%) [2]: 52% and 34%
Population Fragmented Nuclei (%) [2]: 12% and 8%
Population Healthy Nuclei (%) [2]: 67% and 77%
Population Hoechst High Intensity Objects (%) [2]: 7% and 10%
Population Membrane Permeable-Phenotype (%) [2]: 0%
Population Mitochondria Different-Phenotype (%) [2]: 61% and 69%
Population Mitotic Cells (%) [2]: 47% and 65%
Population Normal (%) [2]: 92% and 89%
Population Pyknosed Nuclei (%) [2]: 20% and 14%
Population Tubulin-Different-Phenotype (%) [2]: 43% and 38%
Total Cell Count [2]: 296 and 365
Population Apoptotic (%) [3]: 36% and 50%
Population Fragmented Nuclei (%) [3]: 8% and 4%
Population Healthy Nuclei (%) [3]: 80% and 83%
Population Hoechst High Intensity Objects (%) [3]: 4% and 10%
Population Membrane Permeable-Phenotype (%) [3]: 0%
Population Mitochondria Different-Phenotype (%) [3]: 27% and 42%
Population Mitotic Cells (%) [3]: 63% and 50%
Population Normal (%) [3]: 95% and 89%
Population Pyknosed Nuclei (%) [3]: 11%
Population Tubulin-Different-Phenotype (%) [3]: 21% and 19%
Total Cell Count [3]: 493 and 344
Population Apoptotic (%) [4]: 46% and 36%
Population Fragmented Nuclei (%) [4]: 11% and 6%
Population Healthy Nuclei (%) [4]: 75% and 83%
Population Hoechst High Intensity Objects (%) [4]: 7% and 9%
Population Membrane Permeable-Phenotype (%) [4]: 0%
Population Mitochondria Different-Phenotype (%) [4]: 48% and 50%
Population Mitotic Cells (%) [4]: 53% and 63%
Population Normal (%) [4]: 92% and 90%
Population Pyknosed Nuclei (%) [4]: 12% and 10%
Population Tubulin-Different-Phenotype (%) [4]: 39% and 27%
Total Cell Count [4]: 343 and 454
Population Apoptotic (%) [5]: 15% and 34%
Population Fragmented Nuclei (%) [5]: 15% and 10%
Population Healthy Nuclei (%) [5]: 78% and 79%
Population Hoechst High Intensity Objects (%) [5]: 2% and 7%
Population Membrane Permeable-Phenotype (%) [5]: 1% and 0%
Population Mitochondria Different-Phenotype (%) [5]: 22% and 32%
Population Mitotic Cells (%) [5]: 84% and 65%
Population Normal (%) [5]: 97% and 92%
Population Pyknosed Nuclei (%) [5]: 6% and 9%
Population Tubulin-Different-Phenotype (%) [5]: 21% and 14%
Total Cell Count [5]: 680 and 560
Population Apoptotic (%) [6]: 47% and 50%
Population Fragmented Nuclei (%) [6]: 17% and 12%
Population Healthy Nuclei (%) [6]: 73% and 80%
Population Hoechst High Intensity Objects (%) [6]: 6% and 10%
Population Membrane Permeable-Phenotype (%) [6]: 0%
Population Mitochondria Different-Phenotype (%) [6]: 31% and 33%
Population Mitotic Cells (%) [6]: 52% and 50%
Population Normal (%) [6]: 93% and 89%
Population Pyknosed Nuclei (%) [6]: 9% and 6%
Population Tubulin-Different-Phenotype (%) [6]: 14% and 20%
Total Cell Count [6]: 421 and 612
